Laboratory results published in ChEMBL document CHEMBL4406809, “Design of balanced COX inhibitors based on anti-inflammatory and/or COX-2 inhibitory ascidian metabolites” (Eur J Med Chem, 2019).
Active and inactive are the calls of the source. The rule behind the calls is not given here.

Key:
[1] = molecular target: T1, Prostaglandin G/H synthase 2 (Homo sapiens) (UniProt P35354); experiment: Inhibition of recombinant human COX2 at 30 uM using arachidonic acid as substrate pretreated for 5 mins followed by substrate addition and measured after 2 mins by fluorescence based enzyme immunoassay
T1 sequence (whole entry): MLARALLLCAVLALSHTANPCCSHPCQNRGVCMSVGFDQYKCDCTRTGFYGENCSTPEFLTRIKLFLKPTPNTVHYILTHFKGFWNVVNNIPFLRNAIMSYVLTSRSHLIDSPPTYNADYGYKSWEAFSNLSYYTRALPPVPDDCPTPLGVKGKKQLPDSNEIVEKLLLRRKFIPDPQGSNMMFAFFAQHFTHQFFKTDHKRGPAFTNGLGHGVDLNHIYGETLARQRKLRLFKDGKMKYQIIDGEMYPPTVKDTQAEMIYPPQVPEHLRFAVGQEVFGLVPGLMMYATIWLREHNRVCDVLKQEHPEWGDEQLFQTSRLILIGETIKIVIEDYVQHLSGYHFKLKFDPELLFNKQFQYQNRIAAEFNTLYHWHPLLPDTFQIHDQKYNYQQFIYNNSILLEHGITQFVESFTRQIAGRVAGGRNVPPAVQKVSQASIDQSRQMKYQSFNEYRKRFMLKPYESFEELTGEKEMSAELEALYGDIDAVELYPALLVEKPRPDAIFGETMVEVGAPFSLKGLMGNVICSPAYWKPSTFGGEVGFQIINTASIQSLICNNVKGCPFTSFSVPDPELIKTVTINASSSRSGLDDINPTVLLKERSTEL

[2] = molecular target: T2, Prostaglandin G/H synthase 1 (Ovis aries) (UniProt P05979); experiment: Inhibition of ovine COX1 at 30 uM using arachidonic acid as substrate pretreated for 5 mins followed by substrate addition and measured after 2 mins by fluorescence based enzyme immunoassay
T2 sequence (whole entry): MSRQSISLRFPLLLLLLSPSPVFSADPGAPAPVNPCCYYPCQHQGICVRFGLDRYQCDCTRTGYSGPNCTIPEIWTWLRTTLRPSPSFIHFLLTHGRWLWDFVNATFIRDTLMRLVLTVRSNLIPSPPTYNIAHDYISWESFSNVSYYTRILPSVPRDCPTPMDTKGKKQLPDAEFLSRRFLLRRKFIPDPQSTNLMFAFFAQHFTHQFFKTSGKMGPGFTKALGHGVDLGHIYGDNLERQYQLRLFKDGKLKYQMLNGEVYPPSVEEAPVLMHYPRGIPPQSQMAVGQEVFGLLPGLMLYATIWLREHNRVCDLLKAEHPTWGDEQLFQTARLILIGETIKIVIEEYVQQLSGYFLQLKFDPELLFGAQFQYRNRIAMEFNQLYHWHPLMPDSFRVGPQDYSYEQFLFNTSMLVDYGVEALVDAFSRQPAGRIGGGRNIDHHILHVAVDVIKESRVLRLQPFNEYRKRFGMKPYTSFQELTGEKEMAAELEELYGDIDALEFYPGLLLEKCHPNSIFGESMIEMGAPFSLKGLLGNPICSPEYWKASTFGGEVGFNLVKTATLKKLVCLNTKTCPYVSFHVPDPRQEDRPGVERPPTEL

RAW264.7 [3] = experiment: Antiinflammatory activity against mouse RAW264.7 cells assessed as inhibition of LPS-stimulated NO production pretreated for 1 hrs followed by LPS addition and measured after 24 hrs by Griess reagent based assay; assay type: functional, cell-based
Procedure, shortened: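 RAW264.7 cells at about 1×10^4 cells/well, grown 12 h. Pretreated 1 h at 2.5, 5 or 10 μM, then LPS 25 ng/mL for 24 h. Supernatant mixed 1:1 with Griess reagent for 15 min at 37°C in the dark, A520 read. Nitrite quantified against 0–100 μM sodium nitrite standards.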

[4] = Cytotoxicity against rat Ac2F cells assessed as reduction in cell viability up to 50 uM incubated of WST assay; assay type: cell-based
Procedure, shortened: (§1)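 Cells seeded at 1.0×10^4 cells/well, grown 12 h in DMEM with 10% FBS, then exposed 24 h to 10, 25 or 50 μM; medium-only controls. WST reagent added for 1 h at 37°C and absorbance read at 450 nm. Cells in exponential phase.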

L929 = experiment: Cytotoxicity against mouse L929 cells assessed as reduction in cell viability up to 50 uM incubated of WST assay; assay type: cell-based; procedure, shortened: as §1
RAW264.7 [5] = experiment: Antiinflammatory activity against mouse RAW264.7 cells assessed as downregulation of LPS-stimulated iNOS protein expression at 20 uM pretreated for 1 hrs followed by LPS addition and measured after 24 hrs by Western blot analysis; assay type: functional, cell-based
Procedure, shortened: (§2)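 Cells treated at various concentrations, then cultured with or without LPS (1 µg/mL) for 24 h; dexamethasone 10 µM as positive control. Lysates taken in buffer with protease/phosphatase inhibitors and protein quantified by BCA. Equal protein run on 10% SDS-PAGE, transferred to PVDF, blocked in TBS-T/5% milk, then primary antibodies overnight at 4°C and HRP anti-rabbit secondary. Mean ± SD, n=3.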

[6] = molecular target: T3, I-kappa-B kinase (Mus musculus) (UniProt Q60680+O88351+O88522); experiment: Inhibition of LPS-stimulated IKK phosphorylation in mouse RAW264.7 cells assessed as decrease in IkappaBalpha phosphorylation level at 5 to 20 uM pretreated for 1 hrs followed by LPS addition and measured after 30 mins by Western blot analysis; assay type: cell-based
[7] = molecular target: Transcription factor p65 (Mus musculus) (UniProt Q04207); experiment: Inhibition of LPS-stimulated NFkappaB p65 nuclear translocation in mouse RAW264.7 cells retreated for 1 hrs followed by LPS addition and measured after 30 mins by Western blot analysis; assay type: cell-based
Transcription factor p65 (Mus musculus), sequence (Q04207 whole entry): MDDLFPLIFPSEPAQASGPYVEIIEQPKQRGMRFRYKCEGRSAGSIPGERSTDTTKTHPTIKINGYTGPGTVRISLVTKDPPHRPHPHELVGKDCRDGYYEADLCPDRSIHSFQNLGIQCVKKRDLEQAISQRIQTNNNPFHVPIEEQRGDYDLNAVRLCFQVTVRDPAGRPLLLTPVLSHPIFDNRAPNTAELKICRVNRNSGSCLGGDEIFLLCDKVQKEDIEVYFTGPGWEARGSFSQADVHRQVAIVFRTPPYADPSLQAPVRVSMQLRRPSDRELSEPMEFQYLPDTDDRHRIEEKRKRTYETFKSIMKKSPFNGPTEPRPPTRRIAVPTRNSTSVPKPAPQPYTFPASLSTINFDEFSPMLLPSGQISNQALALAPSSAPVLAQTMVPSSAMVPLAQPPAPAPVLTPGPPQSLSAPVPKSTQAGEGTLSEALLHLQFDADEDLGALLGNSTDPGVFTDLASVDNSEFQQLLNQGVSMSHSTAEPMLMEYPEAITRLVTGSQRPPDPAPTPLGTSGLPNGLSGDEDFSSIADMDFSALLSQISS

[8] = molecular target: T3, I-kappa-B kinase (Mus musculus); experiment: Inhibition of LPS-stimulated IKK phosphorylation in mouse RAW264.7 cells at 5 to 20 uM pretreated for 1 hrs followed by LPS addition and measured after 30 mins by Western blot analysis; assay type: cell-based
RAW264.7 [9] = experiment: Antiinflammatory activity against mouse RAW264.7 cells assessed as decrease in LPS-stimulated IL6 production pretreated for 1 hrs followed by LPS addition and measured after 24 hrs by sandwich ELISA; assay type: functional, cell-based
Procedure, shortened: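 RAW264.7 cells seeded at about 1×10^4 cells/well and grown 12 h. Pretreated 1 h with 2.5, 5 or 10 μM, then LPS 100 ng/mL added: 24 h for IL-6, 3 h for TNF-α. Cytokines in the medium quantified by sandwich ELISA, A450. Representative of three independent experiments.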

RAW264.7 [10] = experiment: Antiinflammatory activity against mouse RAW264.7 cells assessed as downregulation of LPS-stimulated COX2 protein expression pretreated for 1 hrs followed by LPS addition and measured after 24 hrs by Western blot analysis; assay type: functional, cell-based; procedure, shortened: as §2
[11] = molecular target: Transcription factor p65 (Mus musculus) (UniProt Q04207); experiment: Inhibition of LPS-induced NFkappaB p65 nuclear translocation in mouse RAW264.7 cells at 20 uM preincubated for 1 hrs followed by LPS-stimulation and measured after 24 hrs by DAPI staining based confocal microscopic method; assay type: cell-based
[12] = molecular target: T4, Prostaglandin G/H synthase 2 (Mus musculus) (UniProt Q05769); experiment: Inhibition of COX2 in mouse RAW264.7 cells assessed as decrease in LPS-stimulated PGE2 production pretreated for 1 hrs followed by LPS addition and measured after 24 hrs by sandwich ELISA; assay type: cell-based
T4 sequence (whole entry): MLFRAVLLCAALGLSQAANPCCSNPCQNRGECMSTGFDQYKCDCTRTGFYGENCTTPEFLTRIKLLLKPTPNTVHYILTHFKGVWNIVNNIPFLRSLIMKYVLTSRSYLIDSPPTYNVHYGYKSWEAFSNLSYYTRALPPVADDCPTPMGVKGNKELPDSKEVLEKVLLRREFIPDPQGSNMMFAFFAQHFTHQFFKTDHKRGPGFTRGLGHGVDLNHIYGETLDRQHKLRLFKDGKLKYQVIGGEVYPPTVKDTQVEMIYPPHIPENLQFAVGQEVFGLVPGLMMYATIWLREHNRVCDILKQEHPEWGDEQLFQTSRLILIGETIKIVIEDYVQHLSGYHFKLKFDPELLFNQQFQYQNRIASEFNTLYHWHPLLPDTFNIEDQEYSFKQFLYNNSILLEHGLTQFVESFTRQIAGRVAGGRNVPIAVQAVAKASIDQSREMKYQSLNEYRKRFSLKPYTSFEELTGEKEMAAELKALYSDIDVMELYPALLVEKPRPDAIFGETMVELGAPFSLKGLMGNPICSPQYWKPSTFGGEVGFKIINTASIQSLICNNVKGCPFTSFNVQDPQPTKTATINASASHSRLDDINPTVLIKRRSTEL
Procedure, shortened: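 RAW264.7 cells at about 1×10^4 cells/well, grown 12 h. Pretreated 1 h at 2.5, 5 or 10 μM, then stimulated with LPS 100 ng/mL for 24 h. PGE2 in the medium measured by PGE2 express ELISA, absorbance at 415 nm. Representative of three independent experiments.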

RAW264.7 [13] = experiment: Cytotoxicity against mouse RAW264.7 cells assessed as reduction in cell viability up to 50 uM incubated of WST assay; assay type: cell-based; procedure, shortened: as §1
RAW264.7 [14] = experiment: Antiinflammatory activity against mouse RAW264.7 cells assessed as downregulation of LPS-stimulated iNOS protein expression pretreated for 1 hrs followed by LPS addition and measured after 24 hrs by Western blot analysis; assay type: functional, cell-based; procedure, shortened: as §2
RAW264.7 [15] = experiment: Antiinflammatory activity against mouse RAW264.7 cells assessed as reduction in LPS-stimulated ROS production at 20 uM pretreated for 1 hrs followed by LPS addition and measured after 24 hrs by DCFH-DA dye based fluorescence assay; assay type: functional, cell-based
Procedure, shortened: (§3)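 RAW264.7 cells at about 1×10^4 cells/well, grown 12 h, pretreated 1 h, then LPS 1 μg/mL for 24 h. Loaded with DCFH-DA at 100 μM final in FBS-free medium, 30 min at 37°C. After washing, fluorescence read at Ex 485/Em 520 nm on a plate reader; confocal imaging done in parallel dishes.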

RAW264.7 [16] = experiment: Antiinflammatory activity against mouse RAW264.7 cells assessed as decrease in LPS-stimulated TNFalpha production pretreated for 1 hrs followed by LPS addition and measured after 24 hrs by sandwich ELISA; assay type: functional, cell-based
RAW264.7 [17] = experiment: Antiinflammatory activity against mouse RAW264.7 cells assessed as downregulation of LPS-stimulated COX2 protein expression at 20 uM pretreated for 1 hrs followed by LPS addition and measured after 24 hrs by Western blot analysis; assay type: functional, cell-based; procedure, shortened: as §2
RAW264.7 [18] = experiment: Antiinflammatory activity against mouse RAW264.7 cells assessed as reduction in LPS-stimulated ROS production pretreated for 1 hrs followed by LPS addition and measured after 24 hrs by DCFH-DA dye based fluorescence assay; assay type: functional, cell-based; procedure, shortened: as §3
RAW264.7 [19] = experiment: Antiinflammatory activity against mouse RAW264.7 cells assessed as downregulation of LPS-stimulated iNOS protein expression at 10 uM pretreated for 1 hrs followed by LPS addition and measured after 24 hrs by Western blot analysis; assay type: functional, cell-based
Procedure, shortened: (§4)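 RAW264.7 macrophages (DMEM, 10% heat-inactivated FBS, 37 °C, 5% CO2) pretreated with compound, then cultured with or without LPS 1 µg/mL for 24 h. Lysates in buffer with protease/phosphatase inhibitors, BCA-normalised, 10% SDS-PAGE, PVDF transfer, milk/TBS-T block, primary antibody overnight at 4 °C, HRP anti-rabbit secondary, chemiluminescence. Dexamethasone 10 µM positive control; mean ± SD of three independent experiments.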

RAW264.7 [20] = experiment: Antiinflammatory activity against mouse RAW264.7 cells assessed as downregulation of LPS-stimulated COX2 protein expression at 10 uM pretreated for 1 hrs followed by LPS addition and measured after 24 hrs by Western blot analysis; assay type: functional, cell-based; procedure, shortened: as §4

CCCCC/C=N/NC(=O)c1cn(Cc2ccc(Cl)cc2)c2ccccc12
inhibition [1]: Active
inhibition [2]: Active

N#Cc1ccc(/C=N/NC(=O)c2cn(Cc3ccc(Cl)cc3)c3ccccc23)cc1
inhibition (RAW264.7 [3]): Dose-dependent effect
Activity [4]: Non-Toxic
Activity (L929): Non-Toxic
inhibition [1]: Active
Activity (RAW264.7 [5]): Active
inhibition [6]: Active
inhibition [7]: Dose-dependent effect
inhibition [8]: Active
Activity (RAW264.7 [9]): Dose-dependent effect
Activity (RAW264.7 [10]): Dose-dependent effect
inhibition [11]: Active
inhibition [12]: Active
Activity (RAW264.7 [13]): Non-Toxic
inhibition [2]: Active
Activity (RAW264.7 [14]): Dose-dependent effect
Activity (RAW264.7 [15]): Active
Activity (RAW264.7 [16]): Dose-dependent effect
Activity (RAW264.7 [17]): Active
Activity (RAW264.7 [18]): Dose-dependent effect

O=C(N/N=C/c1ccco1)c1cn(Cc2ccc(Cl)cc2)c2ccccc12
inhibition [1]: Active
inhibition [2]: Active

O=C(O)Cc1ccccc1Nc1c(Cl)cccc1Cl
Activity (RAW264.7 [15]): Active

C[C@@H]1C[C@H]2[C@@H]3CCC4=CC(=O)C=C[C@]4(C)[C@@]3(F)[C@@H](O)C[C@]2(C)[C@@]1(O)C(=O)CO
Activity (RAW264.7 [19]): Active
Activity (RAW264.7 [20]): Active
